Values after ≈ are worked out from the molar mass of the structure shown.
What was measured:
Enterococcus faecalis = assay: Antibacterial activity against Enterococcus faecalis CL8516 after 20 hrs by NCCLS method; format: functional; conditions: CL8516, 20 h
Outline: (§1)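 Twofold serial broth dilution in cation-adjusted Mueller Hinton broth per NCCLS guidelines. Inoculum 10^5 CFU/mL, incubated at 37 °C for 20 h with compound in growth medium. MIC taken as the lowest concentration preventing visible growth.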

Staphylococcus aureus [1] = assay: Antibacterial activity against Staphylococcus aureus Lin after 20 hrs by NCCLS method in presence of 50 % serum; format: functional
Staphylococcus aureus [2] = assay: Antibacterial activity against Staphylococcus aureus Smith after 20 hrs by NCCLS method; format: functional; outline: as §1
Staphylococcus aureus [3] = assay: Antibacterial activity against Staphylococcus aureus expressing FabF antisense plasmid S1-1941 assessed as minimum concentration required to produce differential zone of clearance after 18 hrs by antisense two-plate differential sensitivity cellular assay relative to control; format: functional
Outline: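 S. aureus RN450 carrying the fabF antisense plasmid S1–1941, plus a vector-only control strain, grown 18–20 h at 37 °C in LB with 34 µg/mL chloramphenicol. Seeded at 1:1000 of OD 3.0 into LB agar with 0.2% glucose and 15 µg/mL chloramphenicol; antisense plates also got 50 mM xylose. Samples added to agar wells, incubated 18 h at 37 °C, and zones measured. MDC was found by twofold serial dilution.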

[4] = Inhibition of Staphylococcus aureus FAS2 assessed as 2-[14C]malonyl-CoA incorporation after 90 mins by scintillation counting
Outline: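 Partially purified S. aureus fatty-acid synthesis enzyme mix (1.26 µg) preincubated 20 min at room temperature with serially diluted compound. Buffer: 100 mM sodium phosphate pH 7.0, EDTA, NADPH, NADH, DTT, β-mercaptoethanol, 20 µM octanoyl-CoA (or lauroyl-CoA), 4% DMSO, 5 µM ACP. Started with 4 µM final [2-14C]malonyl-CoA, run 90 min at 37 °C, stopped with perchloric acid, and counted by scintillation on phospholipid-coated flash plates.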

Bacillus subtilis = assay: Antibacterial activity against Bacillus subtilis MB964 after 20 hrs by NCCLS method; format: functional; conditions: MB964, 20 h; outline: as §1
Haemophilus influenzae = assay: Antibacterial activity against Haemophilus influenzae MSD2261 after 20 hrs by NCCLS method; format: functional; conditions: MSD2261, 20 h; outline: as §1
Escherichia coli [5] = assay: Antibacterial activity against wild type Escherichia coli MB2884 after 20 hrs by NCCLS method; format: functional; conditions: MB2884, 20 h; outline: as §1
Escherichia coli [6] = assay: Antibacterial activity against envelope disrupted Escherichia coli MB5746 after 20 hrs by NCCLS method; format: functional; conditions: MB5746, 20 h; outline: as §1
Candida albicans = assay: Antifungal activity against Candida albicans after 20 hrs by NCCLS method; format: functional; outline: as §1
HeLa = assay: Cytotoxicity against human HeLa cells by MTT assay; format: functional, cell-based

Structure (SMILES) | MIC (Enterococcus faecalis) [µg/mL] | MIC (Staphylococcus aureus [1]) [µg/mL] | MIC (Staphylococcus aureus [2]) [µg/mL] | Activity (Staphylococcus aureus [3]) [µg/mL] | IC50 [4] [µg/mL] | MIC (Bacillus subtilis) [µg/mL] | MIC (Haemophilus influenzae) [µg/mL] | MIC (Escherichia coli [5]) [µg/mL] | MIC (Escherichia coli [6]) [µg/mL] | MIC (Candida albicans) [µg/mL] | IC50 (HeLa) [µM]
C=C1[C@H]2CC[C@@]3(C=CC(=O)[C@@](C)(CCC(=O)Nc4c(O)ccc(C(=O)O)c4O)[C@@H]3C2)[C@H]1O [PLATENCIN A3] | 64 (≈ 145 µM) | > 64 | 16 (≈ 36.2 µM) | 20 | 7.1 (≈ 16.1 µM) | 64 (≈ 145 µM) | 64 (≈ 145 µM) | > 64 | 16 (≈ 36.2 µM) | > 64 | > 100
C=C1C[C@@]23C=CC(=O)[C@@](C)(CCC(=O)Nc4c(O)ccc(C(=O)O)c4O)[C@@H]2C[C@@H]1CC3 [PLATENCIN] | 2 (≈ 4.7 µM) | 8 | 0.5 (≈ 1.18 µM) | 0.2 | 12 (≈ 28.2 µM) | 1 (≈ 2.35 µM) | 64 (≈ 150 µM) | > 64 | 2 (≈ 4.7 µM) | > 64 | 86
C[C@@]1(O)C[C@@]23C=CC(=O)[C@@](C)(CCC(=O)Nc4c(O)ccc(C(=O)O)c4O)[C@@H]2C[C@@H]1CC3 [PLATENCIN A4] | > 64 | > 64 | > 64 | 100 | 25.1 (≈ 56.6 µM) | > 64 | > 64 | > 64 | 32 (≈ 72.2 µM) | > 64 | > 100

— ChEMBL document CHEMBL1156148, “Isolation, structure and biological activities of platencin A(2)-A(4) from Streptomyces platensis” (Bioorg Med Chem, 2010)
